Experimental data published in ChEMBL document CHEMBL4257457, “N-Heterocyclic borneol derivatives as inhibitors of Marburg virus glycoprotein-mediated VSIV pseudotype entry” (Medchemcomm, 2017).

What was measured:
[1] = Selectivity index, ratio of CC50 for HEK293 cells to IC50 for Marburg virus envelope glycoprotein-mediated cell entry in rVSIV-deltaG-MarV-GP pseuotype virus infected HEK293 cells; assay type: toxicity; details: human, read-out: Ratio CC50/IC50
Procedure, shortened: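 Selectivity index is CC50 divided by IC50 against the MARV-GP pseudotype. CC50 came from an MTT assay on HEK293 cells. For IC50, HEK293 cells were infected with rVSIV-ΔG-MarV-GP with or without compound, across a low-toxicity concentration range chosen from CC50. The luciferase signal was read 24 h post-infection.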

HEK293 = test: Cytotoxicity against HEK293 cells assessed as reduction in cell viability after 48 hrs by MTT assay; assay type: cell-based; details: human, hek293, 48 h
Procedure, shortened: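 HEK293 target cells were exposed to the compounds and viability was read by MTT assay.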

[2] = Selectivity ratio of IC50 for Marburg virus envelope glycoprotein-mediated cell entry in rVSIV-deltaG-MarV-GP pseuotype virus infected HEK293 cells to IC50 for Vesicular stomatitis Indiana virus envelope glycoprotein-mediated cell entry in rVSIV-deltaG-G pseudotype virus infected HEK293 cells
Procedure, shortened: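 Specificity coefficient is IC50 for rVSIV-ΔG-MarV-GP divided by IC50 for rVSIV-ΔG-G. Each IC50 came from HEK293 cells infected with that pseudotype (same VSIV capsid, different glycoprotein) with or without compound, at low-toxicity concentrations. Transduced luciferase was measured 24 h post-infection.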

| SMILES | selectivity ratio [1] | CC50 (HEK293) [µM] | Ratio IC50 [2] |
| --- | --- | --- | --- |
| CC1(C)[C@H]2CC[C@]1(C)[C@H](OC(=O)CCN1CCCC1)C2 | 59 | 684 | 2 |
| CN1CCN(CCC(=O)O[C@@H]2C[C@@H]3CC[C@@]2(C)C3(C)C)CC1 | 20 | 421 | 16 |
| CCN1CCN(CC(=O)O[C@@H]2C[C@@H]3CC[C@@]2(C)C3(C)C)CC1 | 29 | 859 | 15 |
| CC1(C)[C@H]2CC[C@]1(C)[C@H](OC(=O)CN1CCOCC1)C2 | 5 | 1280 | 1 |
| CC1(C)[C@H]2CC[C@]1(C)[C@H](OC(=O)CN1CCCC1)C2 | 9 | 480 | 5 |
| CCCCN(CCCC)CC(=O)O[C@@H]1C[C@@H]2CC[C@@]1(C)C2(C)C | 6 | 73 | 2 |
| CC1(C)[C@H]2CC[C@]1(C)[C@H](OC(=O)CCN1CCOCC1)C2 | 5 | 406 | 3 |
| CC1(C)[C@H]2CC[C@]1(C)[C@H](OC(=O)CCN1CCNCC1)C2 | 21 | 207 | 10 |
| CC1(C)[C@H]2CC[C@]1(C)[C@H](O)C2 [(-)-BORNEOL] | > 14 | > 3000 | > 3 |
| CCN1CCN(CCC(=O)O[C@@H]2C[C@@H]3CC[C@@]2(C)C3(C)C)CC1 | 47 | 474 | 11 |
| CC1CCN(CCC(=O)O[C@@H]2C[C@@H]3CC[C@@]2(C)C3(C)C)CC1 | 60 | 215 | 34 |
| CC1CCN(CC(=O)O[C@@H]2C[C@@H]3CC[C@@]2(C)C3(C)C)CC1 | 9 | 240 | 3 |
| CCCCN(CCCC)CCC(=O)O[C@@H]1C[C@@H]2CC[C@@]1(C)C2(C)C | 15 | 86 | 8 |
| CC1(C)[C@H]2CC[C@]1(C)[C@H](OC(=O)CCN1CCCCC1)C2 | 35 | 302 | 14 |
| CC1(C)[C@H]2CC[C@]1(C)[C@H](OC(=O)CN1CCCCC1)C2 | 4 | 321 | 1 |
| CN1CCN(CC(=O)O[C@@H]2C[C@@H]3CC[C@@]2(C)C3(C)C)CC1 | 14 | 637 | 4 |
| CC1(C)[C@H]2CC[C@]1(C)[C@H](OC(=O)CN1CCNCC1)C2 | 18 | 361 | 3 |
| COc1ccc(CCN(C)CCCC(C#N)(c2ccc(OC)c(OC)c2)C(C)C)cc1OC (configuration not stated) |  | 280 |  |
